In ChEMBL document CHEMBL1154626, “Novel, potent, and selective quinoxaline-based 5-HT(3) receptor ligands. 1. Further structure-activity relationships and pharmacological characterization” (J Med Chem, 2009):

Columns and labels:
[1] = target: T1, 5-hydroxytryptamine receptor 3A (Rattus norvegicus, UniProt P35563); test: Displacement of [3H]LY278584 from 5HT3 receptor in rat cortical homogenate
T1 sequence (P35563 whole entry): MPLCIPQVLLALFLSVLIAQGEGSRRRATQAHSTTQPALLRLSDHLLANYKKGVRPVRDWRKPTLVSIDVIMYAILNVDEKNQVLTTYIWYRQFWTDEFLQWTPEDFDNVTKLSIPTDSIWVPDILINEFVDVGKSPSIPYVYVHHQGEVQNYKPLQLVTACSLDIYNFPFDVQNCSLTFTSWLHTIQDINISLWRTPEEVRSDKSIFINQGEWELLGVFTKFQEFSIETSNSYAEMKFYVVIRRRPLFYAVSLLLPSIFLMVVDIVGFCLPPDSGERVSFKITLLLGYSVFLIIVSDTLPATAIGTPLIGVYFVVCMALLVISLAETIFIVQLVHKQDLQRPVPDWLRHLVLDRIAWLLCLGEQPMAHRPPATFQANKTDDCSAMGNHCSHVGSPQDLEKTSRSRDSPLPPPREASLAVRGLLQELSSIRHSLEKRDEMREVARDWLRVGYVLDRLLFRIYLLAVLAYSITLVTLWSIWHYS
Method in brief: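 Rat cortical homogenate, competition against [3H]LY278584 binding. Ki is the concentration giving half-maximal inhibition of binding, as the mean ± S.E.M. of three determinations.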

Rattus norvegicus = test: Antagonist activity at 5HT3 receptor in iv dosed Sprague-Dawley rat assessed as inhibition of 1-phenylbiguanide-induced bradycardia administered 5 mins before 1-phenylbiguanide challenge measured after 5 to 30 mins post-treatment by von Bezold-Jarisch reflex test; format: functional
Method in brief: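 Urethane-anesthetized rats, compound given iv. Agonism was scored as the compound itself evoking the von Bezold-Jarisch reflex (bradycardia). Antagonism was tested by giving the compound iv 5, 15 or 30 min before phenylbiguanide (PBG) and scoring the reduction of PBG-evoked bradycardia. ED50 is the dose giving half of the maximal bradycardia evoked by the same compound.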

[2] = target: T2, 5-hydroxytryptamine receptor 1A (Rattus norvegicus, UniProt P19327); test: Displacement of [3H]8-OHDPAT from 5HT1A receptor in rat hippocampus; format: tissue-based
T2 sequence (P19327 whole entry): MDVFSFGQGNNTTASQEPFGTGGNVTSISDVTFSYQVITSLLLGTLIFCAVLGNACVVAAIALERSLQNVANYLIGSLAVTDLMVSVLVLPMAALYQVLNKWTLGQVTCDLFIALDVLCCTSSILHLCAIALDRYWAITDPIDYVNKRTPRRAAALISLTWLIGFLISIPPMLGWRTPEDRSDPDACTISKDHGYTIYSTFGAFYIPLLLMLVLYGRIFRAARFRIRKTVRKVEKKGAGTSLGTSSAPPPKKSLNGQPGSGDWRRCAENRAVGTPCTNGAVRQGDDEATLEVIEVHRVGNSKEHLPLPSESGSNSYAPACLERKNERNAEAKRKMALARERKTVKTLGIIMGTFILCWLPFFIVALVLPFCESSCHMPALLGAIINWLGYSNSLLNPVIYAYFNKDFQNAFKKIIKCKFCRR

[3] = target: 5-hydroxytryptamine receptor 2A (Rattus norvegicus, UniProt P14842); test: Displacement of [3H]ketanserin from 5HT2A receptor in rat cortex
[4] = target: T3, Alpha-2A adrenergic receptor (Rattus norvegicus, UniProt P22909); test: Displacement of [3H]RX821002 from adrenergic alpha2 receptor in rat cortex
T3 sequence (P22909 whole entry): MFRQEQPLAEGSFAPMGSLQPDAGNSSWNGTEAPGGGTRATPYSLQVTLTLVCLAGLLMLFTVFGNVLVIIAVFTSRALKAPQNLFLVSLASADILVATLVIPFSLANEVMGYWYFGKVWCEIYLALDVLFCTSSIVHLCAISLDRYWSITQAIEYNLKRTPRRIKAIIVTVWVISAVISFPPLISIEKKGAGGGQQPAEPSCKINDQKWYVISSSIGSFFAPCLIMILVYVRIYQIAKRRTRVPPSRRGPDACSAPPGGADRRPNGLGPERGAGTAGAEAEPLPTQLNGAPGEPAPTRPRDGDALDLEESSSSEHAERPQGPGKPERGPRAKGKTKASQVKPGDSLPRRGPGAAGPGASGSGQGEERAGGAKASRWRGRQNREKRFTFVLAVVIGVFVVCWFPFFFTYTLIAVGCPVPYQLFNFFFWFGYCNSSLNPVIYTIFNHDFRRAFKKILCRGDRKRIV

D(1A) dopamine receptor = D(1A) dopamine receptor (Rattus norvegicus, UniProt P18901); test: Displacement of [3H]SCH-23390 from dopamine D1 receptor in rat striatum
D(2) dopamine receptor = D(2) dopamine receptor (Rattus norvegicus, UniProt P61169); test: Displacement of [3H]spiperone from dopamine D2 receptor in rat striatum
Chain of D(2) dopamine receptor (P61169 whole entry): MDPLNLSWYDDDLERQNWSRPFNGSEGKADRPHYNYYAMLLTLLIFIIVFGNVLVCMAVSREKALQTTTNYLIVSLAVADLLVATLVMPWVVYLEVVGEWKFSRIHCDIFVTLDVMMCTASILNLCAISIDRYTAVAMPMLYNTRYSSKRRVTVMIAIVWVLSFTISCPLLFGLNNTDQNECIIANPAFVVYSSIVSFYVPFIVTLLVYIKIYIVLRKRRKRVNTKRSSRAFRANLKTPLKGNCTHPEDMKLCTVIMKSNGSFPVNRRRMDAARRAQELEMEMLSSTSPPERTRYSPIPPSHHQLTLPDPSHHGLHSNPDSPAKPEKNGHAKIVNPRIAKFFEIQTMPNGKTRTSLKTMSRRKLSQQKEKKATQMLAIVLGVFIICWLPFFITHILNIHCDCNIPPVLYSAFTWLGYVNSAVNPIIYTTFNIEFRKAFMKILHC

Chain of D(1A) dopamine receptor (P18901 whole entry): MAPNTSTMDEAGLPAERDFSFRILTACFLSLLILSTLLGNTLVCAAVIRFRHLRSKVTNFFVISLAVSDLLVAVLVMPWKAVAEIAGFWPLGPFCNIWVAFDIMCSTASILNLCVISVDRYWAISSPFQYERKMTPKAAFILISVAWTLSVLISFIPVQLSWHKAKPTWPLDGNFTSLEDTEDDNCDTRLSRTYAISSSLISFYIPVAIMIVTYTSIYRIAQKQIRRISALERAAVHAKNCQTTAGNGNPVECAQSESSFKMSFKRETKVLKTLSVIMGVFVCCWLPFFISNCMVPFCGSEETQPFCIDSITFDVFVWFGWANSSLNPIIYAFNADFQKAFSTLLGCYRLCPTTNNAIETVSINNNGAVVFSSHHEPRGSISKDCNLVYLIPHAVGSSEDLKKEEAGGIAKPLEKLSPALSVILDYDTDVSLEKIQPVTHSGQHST
Chain of 5-hydroxytryptamine receptor 2A (P14842 whole entry): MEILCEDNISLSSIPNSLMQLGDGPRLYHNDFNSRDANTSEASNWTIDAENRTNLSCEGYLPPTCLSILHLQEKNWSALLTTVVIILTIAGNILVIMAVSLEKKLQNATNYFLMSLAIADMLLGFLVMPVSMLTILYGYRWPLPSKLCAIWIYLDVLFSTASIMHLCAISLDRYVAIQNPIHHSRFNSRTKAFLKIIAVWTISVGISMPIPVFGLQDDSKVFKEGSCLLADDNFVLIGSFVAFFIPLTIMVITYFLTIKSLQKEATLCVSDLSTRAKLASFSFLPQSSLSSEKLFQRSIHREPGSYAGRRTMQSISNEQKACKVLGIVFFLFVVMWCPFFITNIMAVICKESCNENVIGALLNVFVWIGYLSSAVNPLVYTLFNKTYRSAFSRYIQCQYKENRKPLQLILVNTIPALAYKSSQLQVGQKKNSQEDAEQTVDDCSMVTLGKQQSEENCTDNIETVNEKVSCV

CN1CCN(c2nc3cc(F)ccc3n3cccc23)CC1
Ki ([1]; read-out: Ki): 0.81 nM
ID50 (Rattus norvegicus): 0.6 mg/kg

Cc1cccc2nc(N3CCN(CCn4ccnc4)CC3)c3cccn3c12
Ki ([1]; read-out: Ki): 17.8 nM

Cc1cccc2nc(N3CCN(Cc4cnc[nH]4)CC3)c3cccn3c12
Ki ([1]; read-out: Ki): 0.49 nM
Ki [2]: > 10000 nM
Ki [3]: 9810 nM
Ki [4]: > 10000 nM
Ki (D(1A) dopamine receptor): > 10000 nM
Ki (D(2) dopamine receptor): > 10000 nM

Cc1cccc2nc(N3CCN(Cc4ccccc4)CC3)c3cccn3c12
Ki [1]: 8.8 nM

CN1CCN(c2nc3cccc(F)c3n3cccc23)CC1
Ki ([1]; read-out: Ki): 0.44 nM
ID50 (Rattus norvegicus): 0.12 mg/kg

Fc1ccc2c(c1)nc(N1CCN(CC3=NCCN3)CC1)c1cccn12
Ki ([1]; read-out: Ki): 30 nM

Cc1cccc2nc(N3CCN(C)CC3)c3cccn3c12
Ki ([1]; read-out: Ki): 0.79 nM

Fc1ccc2c(c1)nc(N1CCN(CCn3ccnc3)CC1)c1cccn12
Ki ([1]; read-out: Ki): 22.2 nM
